Source: ChEMBL document CHEMBL1123899, “Nucleic acid related compounds. 51. Synthesis and biological properties of sugar-modified analogues of the nucleoside antibiotics tubercidin, toyocamycin, sangivamycin, and formycin” (1987)
Converted amounts (≈) assume the structure as drawn.

Columns and labels:
HeLa = assay: Minimum cytotoxic concentration required to cause a microscopically detectable alteration of normal cell morphology in Hela cells; format: functional, Homo sapiens
In short: (§1)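 Cytotoxicity read microscopically as the minimum concentration producing a detectable alteration of normal cell morphology, in PRK, HeLa or Vero cell cultures. Average of two to three separate experiments.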

Human respirovirus 3 = assay: Minimum inhibitory concentration required to reduce parainfluenza type 3 induced cytopathogenicity by 50%; format: functional
L1210 [1] = assay: Minimum inhibitory concentration required to reduce incorporation of [5-3H]-Urd into TCA-insoluble material from murine leukemia L1210 cells; format: functional; details: Mus musculus
In short: (§2)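 Murine L1210 leukemia cells were exposed to compound and incorporation of [4,5-3H]leucine (protein) or [5-3H]Urd (RNA) into TCA-insoluble material was measured. MIC50 is the concentration reducing incorporation by 50%. Values are averages of at least three separate experiments.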

Measles morbillivirus = assay: Minimum inhibitory concentration required to reduce measles virus induced cytopathogenicity by 50%; format: functional
Human alphaherpesvirus 2 = assay: Minimum inhibitory concentration required to reduce Herpes simplex virus type 2 (HSV-2 strain G) induced cytopathogenicity by 50%; format: functional
Coxsackievirus B4 = assay: Minimum inhibitory concentration required to reduce Coxsackie virus type B-4-induced cytopathogenicity by 50%; format: functional
Sindbis virus = assay: Minimum inhibitory concentration required to reduce sindbis virus induced cytopathogenicity by 50%; format: functional
Human alphaherpesvirus 1 = assay: Minimum inhibitory concentration required to reduce Herpes simplex virus type 1 (HSV-1, strain KOS) induced cytopathogenicity by 50%; format: functional
L1210 [2] = assay: Inhibition of murine leukemia L1210 cell growth; format: functional; details: Mus musculus
In short: (§3)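 Murine L1210 leukemia cells; MIC50 is the concentration reducing cell growth, or incorporation of [methyl-3H]dThd into TCA-insoluble material (DNA synthesis), by 50%. Average of at least three separate experiments.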

L1210 [3] = assay: Minimum inhibitory concentration required to reduce incorporation of [4,5-3H]leucine into TCA-insoluble material from murine leukemia L1210 cells; format: functional; details: Mus musculus; in short: as §2
[4] = system: Vesicular stomatitis virus; assay: Minimum inhibitory concentration required to reduce Vesicular stomatitis virus (VSV) induced cytopathogenicity by 50%; format: functional
L1210 [5] = assay: Minimum inhibitory concentration required to reduce incorporation of [methyl-3H]dThd into TCA-insoluble material from murine leukemia L1210 cells; format: functional; details: Mus musculus; in short: as §3
Poliovirus 1 = assay: Minimum inhibitory concentration required to reduce Polio virus type 1 induced cytopathogenicity by 50%; format: functional; details: Enterovirus C
Vero = assay: Minimum cytotoxic concentration required to cause a microscopically detectable alteration of normal cell morphology in Vero cells; format: functional, Chlorocebus sabaeus; in short: as §1
[6] = system: Mammalian orthoreovirus 1; assay: Minimum inhibitory concentration required to reduce reo virus type 1 induced cytopathogenicity by 50%; format: functional
Oryctolagus cuniculus = species on record: Oryctolagus cuniculus; assay: Minimum cytotoxic concentration required to cause a microscopically detectable alteration of normal cell morphology in primary rabbit kidney cells; format: functional; in short: as §1
[7] = system: Vesicular stomatitis virus; assay: Minimum inhibitory concentration required to reduce vesicular stomatitis virus (VSV) induced cytopathogenicity by 50%; format: functional

SMILES	MTC (HeLa) [µg/mL]	MIC50 (Human respirovirus 3) [µg/mL]	MIC50 (L1210 [1]) [µg/mL]	MIC50 (Measles morbillivirus) [µg/mL]	MIC50 (Human alphaherpesvirus 2) [µg/mL]	MIC50 (Coxsackievirus B4; Enterovirus B, read-out: MIC50) [µg/mL]	MIC50 (Sindbis virus) [µg/mL]	MIC50 (Human alphaherpesvirus 1) [µg/mL]	MIC50 (L1210 [2]) [µg/mL]	MIC50 (L1210 [3]) [µg/mL]	MIC50 [4] [µg/mL]	MIC50 (L1210 [5]) [µg/mL]	MIC50 (Poliovirus 1) [µg/mL]	MTC (Vero) [µg/mL]	MIC50 [6] [µg/mL]	MTC (Oryctolagus cuniculus) [µg/mL]	MIC50 [7] [µg/mL]	MIC50 (Coxsackievirus B4) [µg/mL]
Nc1ncnc2c([C@H]3C[C@H](O)[C@@H](CO)O3)n[nH]c12	>400	> 400	> 100	> 400	> 400	> 400	> 400	> 400	867 (≈ 3450 µM)	> 1000	> 400	> 1000	> 400	>400	> 400	>400	> 400	
N#Cc1cn(C2OC(CO)CC2O)c2ncnc(N)c12 (configuration not stated)	1	0.4 (≈ 1.45 µM)	0.16 (≈ 0.581 µM)	> 1	> 0.4	0.7 (≈ 2.54 µM)	0.7 (≈ 2.54 µM)	> 0.4	0.02 (≈ 0.0727 µM)	0.113 (≈ 0.411 µM)	> 1	93 (≈ 338 µM)	> 1	1	0.7 (≈ 2.54 µM)	1	> 1	>1
NC(=O)c1cn([C@@H]2O[C@H](CO)[C@@H](O)[C@@H]2O)c2ncnc(N)c12	10	1 (≈ 3.23 µM)	5.85 (≈ 18.9 µM)	10 (≈ 32.3 µM)	1 (≈ 3.23 µM)		> 40	4 (≈ 12.9 µM)	0.98 (≈ 3.17 µM)	2.2 (≈ 7.11 µM)	1.5 (≈ 4.85 µM)	50 (≈ 162 µM)	> 10	40	6 (≈ 19.4 µM)	40	3 (≈ 9.7 µM)	
Nc1ncnc2c1ccn2[C@@H]1O[C@H](CO)[C@@H](O)[C@@H]1O	>400	300 (≈ 1130 µM)	237 (≈ 890 µM)	> 400	40 (≈ 150 µM)	> 400	> 400	125 (≈ 469 µM)	7 (≈ 26.3 µM)	151 (≈ 567 µM)	> 350	32 (≈ 120 µM)	> 400	>400	> 400	>400	> 400	
Nc1ncnc2c([C@@H]3O[C@H](CO)[C@@H](O)[C@H]3O)[nH]nc12 [FORMYCIN]	1	2 (≈ 7.48 µM)	25.7 (≈ 96.2 µM)	> 10	8 (≈ 29.9 µM)		> 10	10 (≈ 37.4 µM)	3.7 (≈ 13.8 µM)	5.5 (≈ 20.6 µM)	> 1	7.5 (≈ 28.1 µM)	> 1	10	> 10	20	10 (≈ 37.4 µM)	
N#Cc1cn([C@@H]2O[C@H](CO)[C@@H](O)[C@@H]2O)c2ncnc(N)c12	10	> 10	10.3 (≈ 35.4 µM)	> 10	2 (≈ 6.87 µM)	> 10	> 10	7 (≈ 24 µM)	2 (≈ 6.87 µM)	4.8 (≈ 16.5 µM)	> 10	14 (≈ 48.1 µM)	> 10	10	> 10	10	> 10	
N#Cc1cn([C@@H]2O[C@H](CO)[C@@H](O)[C@H]2O)c2ncnc(N)c12 [TOYOCAMYCIN]	0.4	> 0.04	0.071 (≈ 0.244 µM)		> 0.04		> 0.04	> 0.04	0.006 (≈ 0.0206 µM)	0.039 (≈ 0.134 µM)	0.07 (≈ 0.24 µM)	38 (≈ 130 µM)	> 0.4	0.04	> 0.04	0.04	> 0.04	
NC(=O)c1cn(C2OC(CO)CC2O)c2ncnc(N)c12 (configuration not stated)	40	10 (≈ 34.1 µM)		> 40	> 10	> 40	> 40	> 10	0.46 (≈ 1.57 µM)		> 40	17 (≈ 58 µM)	> 40	40	> 40	10	> 10	
Nc1ncnc2c1ccn2[C@H]1C[C@H](O)[C@@H](CO)O1 [2'-Deoxytubercidin]	>400	40 (≈ 160 µM)	205 (≈ 819 µM)	> 200	40 (≈ 160 µM)		> 400	50 (≈ 200 µM)	23 (≈ 91.9 µM)	44 (≈ 176 µM)	150 (≈ 599 µM)	127 (≈ 507 µM)	150 (≈ 599 µM)	>400	200 (≈ 799 µM)	>400	125 (≈ 499 µM)	
